Laboratory results as given in ChEMBL document CHEMBL1132197, “Stereospecific synthesis, structure-activity relationship, and oral bioavailability of tetrahydropyrimidin-2-one HIV protease inhibitors” (J Med Chem, 1999).

Assays:
[1] = target: Human immunodeficiency virus type 1 protease (Human immunodeficiency virus 1, UniProt Q72874); test: Inhibition constant of HIV protease inhibitors
Summary of the method: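 HIV protease (HIVPR) inhibition constant was determined by monitoring cleavage of a fluorescent peptide substrate, with products separated and quantified by HPLC.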

MT2 = test: Antiviral activity by measuring its effect on the accumulation of viral RNA transcripts on infection of MT-2 cells with HIV-1 RF.; type: functional; conditions: Homo sapiens
Summary of the method: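 Viral RNA transcript accumulation read 3 days after HIV-1 RF infection of MT-2 cells. IC90 is the concentration cutting viral RNA by 90% versus an untreated infected culture. TC50 came from MTT dye reduction in uninfected MT-2 cultures grown 3 days with compound.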

[2] = The maximum plasma concentration (Cmax) is the observed peak plasma concentration after an oral dose on rat.; type: ADME, organism-based; set-up: route oral
Summary of the method: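 Rats dosed orally in groups at 10 mg/kg, in a formulation of propylene glycol, poly(ethylene glycol) 400 and water. Cmax is the observed peak plasma concentration after the oral dose.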

Row | SMILES | Ki [1] [nM] | IC90 (MT2) [nM] | Cmax [2] [nM]
1 | N=C(NO)c1cccc(CN2C(=O)N(Cc3cccc(C(=N)NO)c3)[C@H](Cc3ccc(F)cc3)[C@H](O)[C@H]2CCc2ccc(F)cc2)c1 | 0.02 | 49 | –
2 | O=C1N(Cc2cccc(O)c2)[C@H](Cc2ccccc2)[C@H](O)[C@@H](O)[C@@H](Cc2ccccc2)N1Cc1cccc(O)c1 | – | 54 | 810
3 | NC(=O)c1cccc(CN2C(=O)N(Cc3cccc(C(N)=O)c3)[C@H](Cc3ccccc3)[C@H](O)[C@H]2CCc2ccccc2)c1 | 0.09 | – | –
4 | NC(=O)c1cccc(CN2C(=O)N(Cc3cccc(C(N)=O)c3)[C@H](Cc3ccc(F)cc3)[C@H](O)[C@H]2CCc2ccc(F)cc2)c1 | 0.31 | 35 | –
5 | CNc1cccc(CN2C(=O)N(Cc3cccc(NC)c3)[C@H](Cc3ccccc3)[C@H](O)[C@H]2CCc2ccccc2)c1 | – | 328 | –
6 | O=C1N(Cc2cccc(CO)c2)[C@H](Cc2ccccc2)[C@H](O)[C@@H](O)[C@@H](Cc2ccccc2)N1Cc1cccc(CO)c1 | – | 38 | 830
7 | N#Cc1cc(CN2C(=O)N(Cc3ccc(F)c(C#N)c3)[C@H](Cc3ccccc3)[C@H](O)[C@H]2CCc2ccccc2)ccc1F | 230 | – | –
8 | Nc1cc(CN2C(=O)N(Cc3ccc(F)c(N)c3)[C@H](Cc3ccccc3)[C@H](O)[C@H]2CCc2ccccc2)ccc1F | – | 36 | –
9 | O=C(Nc1nccs1)c1cccc(CN2C(=O)N(Cc3cccc(C(=O)Nc4nccs4)c3)[C@H](Cc3ccccc3)[C@H](O)[C@H]2CCc2ccccc2)c1 | 0.03 | 31 | –
10 | Cc1ccc(NC(=O)c2cccc(CN3C(=O)N(Cc4cccc(C(=O)Nc5ccc(C)cn5)c4)[C@H](Cc4ccccc4)[C@H](O)[C@H]3CCc3ccccc3)c2)nc1 | 0.08 | 26 | –
11 | Nc1cccc(CN2C(=O)N[C@H](CCc3ccccc3)[C@@H](O)[C@H]2Cc2ccccc2)c1 | 6.2 | 4330 | –
12 | N#Cc1cc(CN2C(=O)N(Cc3ccccc3)[C@H](CCc3ccccc3)[C@@H](O)[C@H]2Cc2ccccc2)ccc1F | 40 | – | –
13 | O=C(O)c1cccc(CN2C(=O)N(Cc3cccc(C(=O)O)c3)[C@H](Cc3ccccc3)[C@H](O)[C@H]2CCc2ccccc2)c1 | 0.87 | – | –
14 | N#Cc1cc(CN2C(=O)N[C@H](CCc3ccccc3)[C@@H](O)[C@H]2Cc2ccccc2)ccc1F | 110 | – | –
15 | N/C(=N\O)c1cccc(CN2C(=O)N(CC3CC3)[C@H](CCc3ccccc3)[C@@H](O)[C@H]2Cc2ccccc2)c1 | 0.48 | 36 | –
16 | [N-]=[N+]=N[C@@H](Cc1ccccc1)[C@@H]1[C@@H](O)[C@@H](Cc2ccccc2)N(Cc2ccc3ccccc3c2)C(=O)N1Cc1ccc2ccccc2c1 | 330 | – | –
17 | NC(=O)c1cccc(CN2C(=O)N(Cc3cccc(C(N)=O)c3)[C@H](Cc3ccc(F)c(F)c3)[C@H](O)[C@H]2CCc2ccc(F)c(F)c2)c1 | 0.15 | 90 | –
18 | Nc1cccc(CN2C(=O)N[C@H](Cc3ccccc3)[C@H](O)[C@H]2CCc2ccccc2)c1 | 157 | – | –
19 | O=C1[C@@H](CCc2ccccc2)N(Cc2ccccc2)C(=O)N(Cc2ccccc2)[C@@H]1Cc1ccccc1 | 1500 | – | –
20 | N#Cc1cccc(CN2C(=O)N3C(Cc4ccccc4)[C@@H]3[C@@H](O)[C@H]2Cc2ccccc2)c1 (some centres undefined) | 2400 | – | –
21 | N#Cc1cccc(CN2C(=O)N(Cc3cccc(N)c3)[C@H](Cc3ccccc3)[C@H](O)[C@H]2CCc2ccccc2)c1 | 1.6 | 565 | –

Row | SMILES | Ki [1] [nM] | IC90 (MT2) [nM] | Cmax [2] [nM]
22 | CC(=O)c1cccc(CN2C(=O)N(Cc3cccc(C(C)=O)c3)[C@H](Cc3ccccc3)[C@H](O)[C@@H](O)[C@H]2Cc2ccccc2)c1 | – | – | 500
23 | O=C1N(Cc2cccc(O)c2)[C@H](CCc2ccccc2)[C@@H](O)[C@@H](Cc2ccccc2)N1Cc1cccc(O)c1 | – | 115 | 120
24 | NC(=O)c1cc(CN2C(=O)N(Cc3ccc(F)c(C(N)=O)c3)[C@H](Cc3ccccc3)[C@H](O)[C@H]2CCc2ccccc2)ccc1F | – | 490 | –
25 | N#Cc1cc(CN2C(=O)N(Cc3ccccc3)[C@H](Cc3ccccc3)[C@H](O)[C@H]2CCc2ccccc2)ccc1F | 33 | – | –
26 | Cc1n[nH]c2ccc(CN3C(=O)N(Cc4cccc(N)c4)[C@H](Cc4ccccc4)[C@H](O)[C@H]3CCc3ccccc3)cc12 | 0.13 | 32 | –
27 | Cc1n[nH]c2ccc(CN3C(=O)N(Cc4ccc5[nH]nc(C)c5c4)[C@H](Cc4ccccc4)[C@H](O)[C@H]3CCc3ccccc3)cc12 | 0.1 | 18 | –
28 | NC(=O)c1cccc(CN2C(=O)N(Cc3cccc(N)c3)[C@H](Cc3ccccc3)[C@H](O)[C@H]2CCc2ccccc2)c1 | 0.06 | 24 | –
29 | Nc1cccc(CN2C(=O)N(Cc3ccc4[nH]ncc4c3)[C@H](Cc3ccccc3)[C@H](O)[C@H]2CCc2ccccc2)c1 | 0.08 | 13 | –
30 | O=C1N(CC2CC2)[C@H]([C@@H](O)Cc2ccccc2)[C@@H](O)[C@@H](Cc2ccccc2)N1CC1CC1 | 410 | – | –
31 | O=C1N[C@H](Cc2ccccc2)[C@H](O)[C@H]2C(Cc3ccccc3)N12 (some centres undefined) | 3000 | – | –
32 | Nc1[nH]nc2ccc(CN3C(=O)N(Cc4ccc5n[nH]c(N)c5c4)[C@H](Cc4ccccc4)[C@H](O)[C@H]3CCc3ccccc3)cc12 | 0.03 | 383 | –
33 | O=C1N(Cc2ccccc2)C[C@@H](O)[C@@H](Cc2ccccc2)N1Cc1ccccc1 | 2400 | – | –
34 | Nc1[nH]nc2ccc(CN3C(=O)N[C@H](CCc4ccccc4)[C@@H](O)[C@H]3Cc3ccccc3)cc12 | 0.38 | 549 | –
35 | Nc1[nH]nc2ccc(CN3C(=O)N(Cc4ccccc4)[C@H](CCc4ccccc4)[C@@H](O)[C@H]3Cc3ccccc3)cc12 | 0.28 | 126 | –
36 | N=C(NO)c1cc(CN2C(=O)N(Cc3ccc(F)c(C(=N)NO)c3)[C@H](Cc3ccccc3)[C@H](O)[C@H]2CCc2ccccc2)ccc1F | 0.06 | 51 | –
37 | O=C1N(CC2CC2)[C@H](CCc2ccccc2)[C@@H](O)[C@@H](Cc2ccccc2)N1CC1CC1 | 9.8 | – | –
38 | N=C(NO)c1cccc(CN2C(=O)N(Cc3cccc(C(=N)NO)c3)[C@H](Cc3ccc(F)c(F)c3)[C@H](O)[C@H]2CCc2ccc(F)c(F)c2)c1 | 0.01 | 117 | –
39 | O=C1N[C@H](CCc2ccccc2)[C@@H](O)[C@@H](Cc2ccccc2)N1Cc1cccc(O)c1 | 2.6 | 4800 | –
40 | O=C1N(Cc2cccc(CO)c2)[C@H]([C@@H](Br)Cc2ccccc2)[C@@H](O)[C@@H](Cc2ccccc2)N1Cc1cccc(CO)c1 | 11 | 2100 | –
41 | N#Cc1cccc(CN2C(=O)N(Cc3cccc(C#N)c3)[C@H](Cc3ccc(F)cc3)[C@H](O)[C@H]2CCc2ccc(F)cc2)c1 | 14 | 1560 | –
42 | O=C1N[C@H](CCc2ccccc2)[C@@H](O)[C@@H](Cc2ccccc2)N1Cc1ccc2[nH]ncc2c1 | 1.2 | 590 | –

Row | SMILES | Ki [1] [nM] | IC90 (MT2) [nM] | Cmax [2] [nM]
43 | Nc1cccc(CN2C(=O)N(Cc3ccc4[nH]ncc4c3)[C@H](CCc3ccccc3)[C@@H](O)[C@H]2Cc2ccccc2)c1 | 0.1 | 16 | –
44 | O=C1N[C@H](Cc2ccccc2)[C@H](O)[C@@H](CCc2ccccc2)N1Cc1ccc2[nH]ncc2c1 | 44 | – | –
45 | N#Cc1cccc(CN2C(=O)N[C@H](CCc3ccccc3)[C@@H](O)[C@H]2Cc2ccccc2)c1 | 15 | – | –
46 | NC(=O)c1cc(CN2C(=O)N[C@H](CCc3ccccc3)[C@@H](O)[C@H]2Cc2ccccc2)ccc1F | 14 | – | –
47 | O=C1N(Cc2ccccc2)[C@H](/C=C/c2ccccc2)[C@@H](O)[C@@H](Cc2ccccc2)N1Cc1ccccc1 | 460 | – | –
48 | NC(=O)c1cccc(CN2C(=O)N3C(Cc4ccccc4)[C@@H]3[C@@H](O)[C@H]2Cc2ccccc2)c1 (some centres undefined) | 320 | – | –
49 | NC(=O)c1cccc(CN2C(=O)N[C@H](CCc3ccccc3)[C@@H](O)[C@H]2Cc2ccccc2)c1 | 5.6 | – | –
50 | O=C1N(Cc2cccc(-c3cc[nH]n3)c2)[C@H](Cc2ccccc2)[C@H](O)[C@@H](O)[C@@H](Cc2ccccc2)N1Cc1cccc(-c2cc[nH]n2)c1 | – | – | 70
51 | N#Cc1cccc(CN2C(=O)N(Cc3cccc(C#N)c3)[C@H](Cc3ccccc3)[C@H](O)[C@H]2CCc2ccccc2)c1 | – | 1600 | –
52 | N/C(=N\O)c1cccc(CN2C(=O)N3C(Cc4ccccc4)[C@@H]3[C@@H](O)[C@H]2Cc2ccccc2)c1 (some centres undefined) | 12 | – | –
53 | Nc1ccc(CN2C(=O)N(Cc3ccc(N)c(F)c3)[C@H](Cc3ccccc3)[C@H](O)[C@H]2CCc2ccccc2)cc1F | – | 539 | –
54 | O=C1N(Cc2ccccc2)[C@H]([C@@H](Br)Cc2ccccc2)[C@@H](O)[C@@H](Cc2ccccc2)N1Cc1ccccc1 | 185 | – | –
55 | O=C1N(Cc2ccccc2)[C@H](CCc2ccccc2)[C@@H](O)[C@@H](Cc2ccccc2)N1Cc1ccccc1 | – | 2800 | –
56 | O=C1N(Cc2ccc3c[nH]nc3c2)[C@H](CCc2ccccc2)[C@@H](O)[C@@H](Cc2ccccc2)N1Cc1ccc2c[nH]nc2c1 | 0.06 | 32 | –
57 | N/C(=N\O)c1cccc(CN2C(=O)N(Cc3cccc(N)c3)[C@H](Cc3ccccc3)[C@H](O)[C@H]2CCc2ccccc2)c1 | 0.02 | 17 | –
58 | N/C(=N\O)c1cc(CN2C(=O)N[C@H](CCc3ccccc3)[C@@H](O)[C@H]2Cc2ccccc2)ccc1F | 1.4 | 3780 | –
59 | Nc1[nH]nc2ccc(CN3C(=O)N(Cc4ccccc4)[C@H](Cc4ccccc4)[C@H](O)[C@H]3CCc3ccccc3)cc12 | 0.65 | 71 | –
60 | O=C1N(Cc2ccc3ccccc3c2)[C@H](/C=C/c2ccccc2)[C@@H](O)[C@@H](Cc2ccccc2)N1Cc1ccc2ccccc2c1 | 280 | – | –
61 | Nc1noc2ccc(CN3C(=O)N(Cc4ccc5onc(N)c5c4)[C@H](Cc4ccccc4)[C@H](O)[C@H]3CCc3ccccc3)cc12 | 0.41 | 132 | –
62 | Nc1cccc(CN2C(=O)N(Cc3ccc4[nH]nc(N)c4c3)[C@H](CCc3ccccc3)[C@@H](O)[C@H]2Cc2ccccc2)c1 | 0.1 | 53 | –
63 | Nc1cccc(CN2C(=O)N(Cc3cccc(N)c3)[C@H](Cc3ccccc3)[C@H](O)[C@@H](O)[C@H]2Cc2ccccc2)c1 [MOZENAVIR] | – | – | 2250
